Results: ChEMBL document CHEMBL3739335, “Phosphonooxymethyl Prodrug of Triptolide: Synthesis, Physicochemical Characterization, and Efficacy in Human Colon Adenocarcinoma and Ovarian Cancer Xenografts” (J Med Chem, 2015)

What was measured:
[1] = Second dissociation constant, pKa2 of the compound by 31P NMR analysis
How it was run: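 pKa2 derived from the pH dependence of the observed 31P NMR chemical shift across solutions of varying pH, by sigmoidal fit (titration-type curve); at 25 °C.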

[2] = Chemical stability of the compound in buffer assessed as compound remaining at pH 2 after 8 hrs by HPLC analysis; format: physicochemical; conditions: read-out: Stability
[3] = Chemical stability of the compound in buffer assessed as pseudo-first-order rate constant at 4 degC at pH 7.4 by Arrhenius plot analysis; format: physicochemical
How it was run: (§1)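 Pseudo-first-order kobsd at each temperature was fitted to an Arrhenius plot, which was extrapolated to 25 and 4 °C. t1/2 and t90 (time for 10% loss) were calculated from the extrapolated kobsd.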

[4] = Chemical stability of the compound in buffer assessed as compound remaining at pH 4 after 8 hrs by HPLC analysis; format: physicochemical; conditions: read-out: Stability
[5] = Chemical stability of the compound in buffer assessed as pseudo-first-order rate constant at 70 degC at pH 7.4 by Arrhenius plot analysis; format: physicochemical
[6] = Stability of the compound in glycine buffer at pH 9.8 after 1 hr in absence of bovine intestinal mucosal alkaline phosphatase; format: physicochemical; conditions: pH 9.8, 1 h
How it was run: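 Conversion in glycine buffer pH 9.8 with alkaline phosphatase from bovine intestinal mucosa; loss of compound and formation of triptolide followed, first-order fit for half-life. Control run in same buffer without enzyme for 1 h.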

[7] = Stability of the compound in simulated intestinal fluid assessed as compound remaining at pH 7.5 after 8 hrs by HPLC analysis; format: ADME; conditions: read-out: Stability
How it was run: (§2)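 Drug incubated in simulated gastric fluid or simulated intestinal fluid and sampled at 0, 1, 2, 4, 8 and 24 h. Percent remaining was measured by reversed-phase C18 HPLC with photodiode-array detection, using a 20-min gradient of 10–70% acetonitrile against 10 mM sodium phosphate buffer at pH 7.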

[8] = Half life of the compound in buffer at 4 degC at pH 7.4; format: physicochemical; how it was run: as §1
Mus musculus = assay: Toxicity in athymic nude mouse xenografted with human A2780 cells assessed as survival at 0.6 to 0.9 mg/kg, ip administered for 30 days; format: organism-based; conditions: in vivo, 720 h
How it was run: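 Female athymic nude mice, 7–9 weeks old, carried subcutaneous flank A2780 xenografts (2.5 × 10^6 cells in 50% Matrigel). Randomized at 188 mm3 mean tumor volume, 10 per group. Daily intraperitoneal dosing in USP saline (0.2 mL) for 30 days, based on group-mean weight. Survival and clinical signs were monitored.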

[9] = Stability of the compound in simulated gastric fluid assessed as compound remaining after 4 hrs by HPLC analysis
[10] = Chemical stability of the compound in buffer assessed as compound remaining at pH 9 after 2 hrs by HPLC analysis; format: physicochemical; conditions: read-out: Stability
[11] = Stability of the compound in simulated intestinal fluid assessed as compound remaining at pH 7.5 after 4 hrs by HPLC analysis; format: ADME; conditions: read-out: Stability; how it was run: as §2

CC(C)[C@]12O[C@H]1[C@@H]1O[C@]13[C@]1(O[C@H]1C[C@H]1C4=C(CC[C@@]13C)C(=O)OC4)[C@@H]2OCOP(=O)([O-])[O-].[Na+].[Na+] [MINNELIDE]
pKa [1]: 6.61
remaining at 8 h [2]: 94%
K [3]: 6.5 ×10⁻⁶ /hr
remaining at 8 h [4]: 99%
K [5]: 0.008659 h⁻¹
Stability [6]: Stable
remaining at 8 h [7]: 99%
t1/2 [8]: 12.2 yr
Activity (Mus musculus): Non-toxic
remaining at 4 h [9]: 71%
remaining at 2 h [10]: 100%
remaining at 4 h [11]: 100%
